Experimental data taken from paper PMC2821697 (Bioorganic & medicinal chemistry, 2009).

Columns and labels:
A549 (human lung cancer) = test: Cell growth inhibition assay; format: cell-based; settings: A549, 72 h, read-out: ED50 against A549
In short: (§1)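 Trypsinized cells were seeded in 96-well plates, then exposed 72 h to test compound from DMSO-diluted stock. Cells were TCA-fixed, stained with 0.4% SRB for 10 min, and dye solubilized in trizma base; A515. ED50 is the concentration halving net protein increase, mean ± SEM of ≥2 independent determinations.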

[1] = test system: KB (nasopharyngeal carcinoma); test: Cell growth inhibition assay; format: cell-based; settings: Homo sapiens, 72 h, read-out: ED50 against KB
In short: as §1

[2] = test system: MDA-MB-231 (estrogen receptor negative breast cancer); test: Cell growth inhibition assay; format: cell-based; settings: Homo sapiens, MDA-MB-231, 72 h, read-out: ED50 against MDA-MB-231
In short: as §1

DU145 (prostate cancer) = test: Cell growth inhibition assay; format: cell-based; settings: Homo sapiens, DU-145, 72 h, read-out: ED50 against DU145
[3] = test system: SK-BR-3 (HER2 over-expressing breast cancer); test: Cell growth inhibition assay; format: cell-based, human; settings: for ED50 against SK-BR-3: mean ED50+SEM, 2 or more independent tests, SRB, 72 h; for cancer cell line selectivity: fold more potent against SK-BR-3 compared with other cancer cell lines tested: SK-BR-3 versus six additional tested cancer cell lines
In short: as §1

[4] = test system: MCF10A normal breast cell line; test: MTT assay, MCF10A normal breast cell line; format: cell-based; settings: 72 h, single experiment
In short: (§2)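 184A1 and MCF10A were from ATCC. Cells were seeded at 5000/well in the recommended growth medium and incubated overnight. Test compound dissolved in DMSO was then added, followed by 72 h at 37 °C, 5% CO2. MTT reagent was added for 2 h, and formazan was read at OD 570. Data are mean and standard deviation of replicates from a single experiment.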

[5] = test system: 184A1 normal breast cell line; test: MTT assay, 184A1 normal breast cell line; format: cell-based; settings: 72 h, single experiment
In short: as §2

[6] = test system: SK-BR-3 breast cancer cell line; test: MTT assay, SK-BR-3; format: cell-based, human; settings: 72 h, single experiment

SMILES | IC50 [1] [µM] | ED50 against SK-BR-3 [3] [µM] | cancer cell line selectivity: fold more potent against SK-BR-3 compared with other cancer cell lines tested [3] | also measured
Cc1cccc2c1ccc1c3occ(C)c3c(=O)oc21 [Compound 1, Neo-tanshinlactone] | > 37.9 | – | – | IC50 (A549 (human lung cancer)): 54.2 ± 3.4 µM; IC50 [2]: 37.9 ± 1.4 µM; IC50 (DU145 (prostate cancer)): 58.3 ± 2 µM
Cc1cccc(-c2cc3occ(C)c3c(=O)o2)c1 [Compound 10, 3-Methyl-6-m-tolyl-4H-furo[3,2-c]pyran-4-one] | – | 1.50 ± 0.04 | – | –
COc1cccc(-c2cc3occ(C)c3c(=O)o2)c1 [Compound 11, 6-(3-Methoxyphenyl)-3-methyl-4H-furo[3,2-c]pyran-4-one] | > 78.1 | – | – | –
CCOc1cccc(-c2cc3occ(C)c3c(=O)o2)c1 [Compound 12, 6-(3-Ethoxyphenyl)-3-methyl-4H-furo[3,2-c]pyran-4-one] | – | 0.67 ± 0.03 | – | –

Second part, led by results:

IC50 [1] [µM] | SMILES | ED50 against SK-BR-3 [3] [µM] | cancer cell line selectivity: fold more potent against SK-BR-3 compared with other cancer cell lines tested [3] | also measured
> 69.9 | COc1cc(OC)cc(-c2cc3occ(C)c3c(=O)o2)c1 [Compound 25, 6-(3,5-Dimethoxyphenyl)-3-methyl-4H-furo[3,2-c]pyran-4-one] | 0.28 ± 0.01 | 100- to 250 fold | interpolated ED50 against MCF10A [4]: > 35.0 µM; interpolated ED50 against 184A1 [5]: 16.8 µM; potency against SK-BR-3 relative to 1 ([3]; ED50 compared with neo-tanshinlactone (1)): approximately threefold; interpolated ED50 against SK-BR-3 [6]: 1.0 µM
> 63.3 | COc1cc(-c2cc3occ(C)c3c(=O)o2)cc(OC)c1OC [Compound 27, 3-Methyl-6-(3,4,5-trimethoxyphenyl)-4H-furo[3,2-c]pyran-4-one] | 0.44 ± 0.01 | 100- to 250 fold | –
